Article PMC3557458 (Journal of molecular biology, 2012)
Entries after “also recorded” stand apart in the source; their conditions may differ.

Assays:
Bim and Bad BH3 peptides = assay type: binding, human; conditions: FP competition, Bim-22 and Bad-22, Ki relative to Bcl-xL
Method in brief: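 His6-tagged Bcl-xL variants (E. coli RP3098, Ni-NTA under native conditions) at 50 nM with 15 nM fluorescein-labelled peptide, which varied by variant, competed against serially diluted unlabelled peptide. Equilibrated ≥3 hr at ~25 °C; anisotropy read in duplicate. Ki values were fitted using direct-binding Kd values, then normalized to averaged parent-protein Ki.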

[1] = biological target: recombinant native Bcl-xL (human) (UniProt Q07817); experiment: fluorescence polarisation
RX1, recombinant (human) = RX1, recombinant (human) (UniProt Q07817); experiment: fluorescence polarisation
[2] = biological target: recombinant native Bcl-xL (human, UniProt Q07817-1 1-209); experiment: fluorescence polarisation
RX1 = RX1 (Homo sapiens, UniProt Q07817, A142G/F105L/F146A/L130I/Q111G/Q125V/S122I/V126A/Y101H); assay type: binding; conditions: from Ki values of RX1 and Bcl-xL for Bim-22 and Bad-22
[3] = tested on: fluoresceinated Bim vs. Bad BH3; experiment: Fluorescence polarization direct binding of fluoresceinated Bim vs. Bad BH3; design: species or system human; conditions: labeled peptide 5 nM, at least 1 hr, ~25 °C

recombinant native Bcl-xL, sequence (Q07817 1-209): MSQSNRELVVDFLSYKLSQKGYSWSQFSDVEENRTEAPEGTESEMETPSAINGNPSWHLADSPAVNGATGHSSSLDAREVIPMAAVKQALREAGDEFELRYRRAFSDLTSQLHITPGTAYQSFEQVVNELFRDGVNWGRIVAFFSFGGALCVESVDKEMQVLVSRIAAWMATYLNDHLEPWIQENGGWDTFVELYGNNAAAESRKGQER

In the case of “A104M: Bcl-xL point mutant A104M (not in RX1)”, the “Bad vs. Bim binding preference of point mutation in the context of Bcl-xL” value (shortened to “Bad vs. Bim binding preference”) (Bim and Bad BH3 peptides) is reported as “confirmed to be specific”.

With A142G: Bcl-xL point mutant A142G the “Bad vs. Bim binding preference” value (Bim and Bad BH3 peptides) was “preferred binding Bad over Bim”.

In the case of Bad-22, Bad BH3 peptide of 22 residues, the Ki [1] is reported as 2 nM and the Ki (RX1, recombinant (human)) is reported as 33 nM.

Work on Bim-22, Bim BH3 peptide of 22 residues yielded a Ki [1] of 3 nM and a Ki (RX1, recombinant (human)) greater than 50000 nM.

F105L: Bcl-xL point mutant F105L was tested, and the “Bad vs. Bim binding preference” value (Bim and Bad BH3 peptides) was “favored Bim binding over Bad”.

In the case of F146A: Bcl-xL point mutant F146A, the “Bad vs. Bim binding preference” value (Bim and Bad BH3 peptides) is reported as “did not confer specificity”.

With L130I: Bcl-xL point mutant L130I the “Bad vs. Bim binding preference” value (Bim and Bad BH3 peptides) was “shown not to be”.

“S122I: Bcl-xL point mutant, Ser 122 to Ile” was tested, and the “Bad vs. Bim binding preference” value (Bim and Bad BH3 peptides) was “preferred binding Bad over Bim; also recorded: confirmed to be specific”.

For V126A: Bcl-xL point mutant V126A, the “Bad vs. Bim binding preference” value (Bim and Bad BH3 peptides) was “preferred binding Bad over Bim”.

B1: Bad-28, recombinant Bad BH3 28-mer peptide (peptide, UniProt Q92934 104-131, looked up)
peptide: LWAAQRYGRELRRMSDEFVDSFKKGLPR
Work on B1 yielded a Ki [2] of less than 0.1 nM.

B2: PUMA BH3 peptide (peptide)
chain: EQWAREIGAQLRRMADDLNAQYERRRQE
Work on B2 yielded a Ki [2] of less than 0.1 nM.

B3: RX1: Re-designed Bcl-xL variant: Y101H, F105L, Q111G, S122I, Q125V, V126A, L130I, A142G, F146A (protein)
chain: MSQSNRELVVDFLSYKLSQKGYSWSQFSDVEENRTEAPEGTESEMETPSAINGNPSWHLADSPAVNGATGHSSSLDAREVIPMAAVKQALREAGDEFELRHRRALSDLTSGLHITPGTAYQIFEVAVNEIFRDGVNWGRIVGFFSAGGALCVESVDKEMQVLVSRIAAWMATYLNDHLEPWIQENGGWDTFVELYGNNAAAESRKGQER
modifications: left off: His6, end not stated, state not stated
B3 was tested, and the “specificity increase for Bad BH3 over Bim BH3 relative to native Bcl-xL” value (RX1) was ≥ 1,000 fold and the “preference for binding Bad over Bim, direct binding” value [3] was “strong preference”.
